High-throughput results (PubChem)
An excerpt weighted towards active compounds, which were near 3.5% of everything screened.
RGS4 pot = RGS4 potentiation or activation; 310,000 tested, 0.92% active; AID 463111; HEK293 M3R/inducible RGS4, carbachol calcium flux Fluo4; hits give low values; B-score at 10 µM;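 active means B-score of the integrated calcium signal more than 4 SD below the library mean, with starting fluorescence not abnormally high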;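 further: negative B-score means reduced calcium response which marks RGS4 activation or potentiation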
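System – HEK293 FlpIn-TREx cells, stable M3R, doxycycline-inducible RGS4 · Reagent – ECmax carbachol challenge · Times – compound preincubation 20 min at room temperature before agonist · Technique – Fluo4 fluorescence kinetic imaging of calcium · Measure – B score of integrated Fluo4 ratio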
MrgX1 PAM = human MrgX1 positive allosteric modulation, primary screen; Q96LB2; MrgX1-HEK293, Fluo-4 calcium flux, FDSS; hits give high values; B-score at 10 µM; 310,000 tested, 0.63% active; AID 588675;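 active means plate-corrected calcium response at least 3 library SD above typical, normal starting fluorescence, not activating the receptor alone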;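 further: compound read alongside a low EC10 to EC30 dose of BAM8-22 agonist; peak minus trough fluorescence over baseline measured at the second addition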
Target sequence (Q96LB2 whole entry, looked up): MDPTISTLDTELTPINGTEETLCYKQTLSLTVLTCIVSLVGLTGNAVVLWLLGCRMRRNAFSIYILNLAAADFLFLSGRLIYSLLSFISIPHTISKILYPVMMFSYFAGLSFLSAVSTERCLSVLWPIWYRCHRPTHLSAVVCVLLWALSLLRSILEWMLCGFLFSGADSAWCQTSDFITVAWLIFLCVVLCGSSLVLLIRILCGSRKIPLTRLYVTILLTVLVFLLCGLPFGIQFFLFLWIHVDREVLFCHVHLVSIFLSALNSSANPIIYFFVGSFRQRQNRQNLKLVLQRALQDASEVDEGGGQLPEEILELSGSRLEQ
RGS4 inh = human RGS4 inhibition. 310,000 tested, 0.45% active. B-score at 10 µM. HEK293 M3R/RGS4 inducible, Fluo-4 calcium flux; hits give high values; triggered by carbachol at its EC20;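 active means B-score, a plate-corrected calcium signal, over three deviations above library mean, with baseline fluorescence within five deviations of library mean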;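 further: RGS4 expression induced by doxycycline in cells with stable M3 receptor; B-score is computed from the integrated fluorescence ratio over baseline after carbachol; higher B-score means a larger calcium signal and so more RGS4 inhibition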
Target sequence (P49798 whole entry, looked up): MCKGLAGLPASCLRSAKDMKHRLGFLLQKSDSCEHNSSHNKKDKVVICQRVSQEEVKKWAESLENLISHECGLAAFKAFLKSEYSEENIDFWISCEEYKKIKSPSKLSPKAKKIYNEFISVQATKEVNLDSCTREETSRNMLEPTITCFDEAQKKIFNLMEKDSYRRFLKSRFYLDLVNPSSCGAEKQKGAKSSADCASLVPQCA
MrgX1 antag = blocks BAM8-22 activation of human MrgX1 receptor; Q96LB2; MRGX1-HEK293 calcium flux, Fluo-4, BAM8-22 antagonism; hits give low values; B-score at 10 µM; 310,000 tested, 1.3% active;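 active means calcium-response B-score plate-corrected more than 3 library SD below zero, starting fluorescence within 5 deviations, no agonist response on first addition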;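 further: peak minus trough fluorescence over baseline after final BAM8-22 challenge near maximal dose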
MrgX1 agonist = activates human MrgX1 receptor signaling; Q96LB2; MrgX1-HEK293 cells, Fluo-4 calcium fluorescence, agonist mode; hits give high values; AID 588627; 310,000 tested, 0.44% active; B-score at 10 µM;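 active means calcium response B-score plate-corrected fluorescence ratio at least 3 library SD, with starting fluorescence B-score inside 5 SD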
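Test system: Stable human MrgX1 HEK293 cell line | Schedule: Overnight plating before 1 h dye loading | Read-out basis: Baseline-normalised fluorescence change ratio, B-scored | Detection: Kinetic calcium dye fluorescence, Fluo-4 NW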
RGS4 activ val = confirmation of RGS4 activators; 1,100 tested, 89% active; shares compounds with RGS4 pot; AID 602282; inhibition, % at 10 µM; HEK293 M3R/RGS4 inducible, carbachol calcium flux Fluo4;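 active means inhibition above 3 SD of the buffer control wells, cut at about 41% in these data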;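 further: signal is the integrated peak-minus-minimum Fluo4 fluorescence over baseline ratio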
M3R Ca counter = RGS4 activator counter-screen hit in non-induced cells; shares compounds with RGS4 pot; HEK293 M3R non-induced RGS4, Fluo4 calcium flux; after carbachol challenge at its EC90; inhibition, % at 10 µM; 1,100 tested, 82% active;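 active means inhibition exceeding 3 SD of buffer-only control wells, cut at about 26% in these data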;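 further: percent drop in integrated peak-minus-baseline over baseline Fluo4 ratio after carbachol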
Of the large screens only hits and unclear results are named; the others gave an inactive call (follow-up assays come after a bar, where shown).

Cc1cc(O)c(/C=N/OCc2ccc(Cl)cc2Cl)c(=O)o1	none
COc1ccc(NC(=O)CN(C)S(=O)(=O)c2ccc3c(c2)CC(C)N3C(C)=O)cc1OC (stereo unspecified)	none
O=c1c2ccccc2nc(CSc2nnnn2-c2ccccc2)n1-c1ccccc1Cl	none
CCN(CC)c1ccc(NC(=O)CNCc2ccccc2Cl)c(C)c1	none
O=C(NC(=S)NC1CCN(Cc2ccccc2)CC1)c1ccc(F)cc1	none
CCCc1cc(=O)oc2cc(C)cc(OC(C)C(=O)N[C@@H](Cc3c[nH]c4ccccc34)C(=O)O)c12 (stereo partly specified)	RGS4 pot -14 | RGS4 activ val inactive | M3R Ca counter inactive
Cc1c(C(=O)NCCC2=CCCCC2)sc2ncnc(N3CCCCC3C)c12 (stereo unspecified)	none
CC(C)CCNC(=S)Nc1ccc([N+](=O)[O-])cc1	none
CSc1nc(SCCO)c2sc3nc(-c4ccco4)c4c(c3c2n1)CC(C)(C)OC4	none (no result: MrgX1 PAM, MrgX1 antag, MrgX1 agonist)
O=C(NCCCn1ccnc1)c1nc(Cn2cc(Br)cn2)no1	none
O=S(=O)(Nc1ccccc1)c1ccc(-c2csnn2)cc1	RGS4 pot -8.4 | RGS4 activ val 63 | M3R Ca counter 84
COc1ccc(OC)c2c1C(=O)C(Cl)=C(Cl)C2=O	RGS4 pot -8.2 | RGS4 activ val 80 | M3R Ca counter 65
Cc1cc(S(=O)(=O)NCCC2=CCCCC2)ccc1Br	RGS4 pot -9.55 | RGS4 activ val 92.0 | M3R Ca counter 83.3
COc1cc(C(=O)N2CCc3ccccc32)ccc1OCc1c(C)noc1C	none
CCOC(=O)N1CCC(NC2CCCCCCC2)CC1	RGS4 pot -8.1 | RGS4 activ val 82.0 | M3R Ca counter inactive
COC(=O)c1ccc(OCCN2CCCCCC2)cc1	RGS4 pot -7.8 | RGS4 activ val 66 | M3R Ca counter 84
COc1ccc2[nH]c(=O)c(CN(Cc3cccs3)C(=S)Nc3cccc(C)c3)cc2c1	none
CCN(CC)CCC#CC(O)(c1ccccc1)C1CCCCC1 (stereo unspecified)	RGS4 pot -8.6 | RGS4 activ val 91 | M3R Ca counter 93
CC(C)c1ccc(C(=O)NNC(=O)c2ccncc2)cc1	none
O=C(CN1CCN(c2ccccn2)CC1)N1c2ccccc2Sc2ccc(C(F)(F)F)cc21	none
Nc1ncc(Br)cc1S(=O)(=O)NCCC(=O)N1CCN(c2ccccn2)CC1	RGS4 pot -8.7 | RGS4 activ val 75 | M3R Ca counter 84
CC1(C)Cc2c(cnn2-c2ccccc2)C(NC(=O)CCCn2cncn2)C1 (stereo unspecified)	none
O=C(Nc1cccnc1)c1cc(-c2ccc(Br)cc2)nc2ccccc12	RGS4 pot -13.3 | RGS4 activ val 91.5 | M3R Ca counter 75.8
CN(C)C(C)(C)C#CC(O)(c1ccccc1)c1ccccc1	RGS4 pot -8.7 | RGS4 activ val 92 | M3R Ca counter 88
Cc1cc(C)n(-c2ccc(C(=O)Nc3ccc(C)c(S(=O)(=O)N4CCOCC4)c3)cc2)n1	RGS4 pot -8.11 | RGS4 activ val 89.0 | M3R Ca counter 57.3
C=CCNc1nc(N2CCCCC2)c(C#N)c2c1CN(Cc1ccccc1)CC2	RGS4 pot -8.89 | RGS4 activ val 94.0 | M3R Ca counter 80.8
CC1=C(C(N)=O)C(c2ccc(Cl)cc2)n2nc(CCCO)nc2N1 (stereo unspecified)	none
O=C(NCC1CCCO1)c1csc2c1CCCCC2 (stereo unspecified)	RGS4 pot -9.13 | RGS4 activ val inactive | M3R Ca counter inactive
CCOc1ccc(-c2c(C(=O)N/N=C/c3ccc(O)cc3)nnn2-c2nonc2N)cc1	none
c1ccc2c(-c3nc(C4CCCCC4)no3)cc(-c3ccncc3)nc2c1	RGS4 pot -9.4 | RGS4 activ val 93 | M3R Ca counter 85
CC(=O)NCCC(=O)Nc1ccc(C)c(F)c1	none
c1ccc2c(c1)CCc1ccccc1C2=C1CCNCC1	RGS4 pot -11.5 | RGS4 activ val 93.5 | M3R Ca counter 94.3
CC(C)CCN(C(=O)C1=COCCO1)c1c(N)n(Cc2ccccc2)c(=O)[nH]c1=O	none
CCOC(=O)c1c(/N=C/c2ccc(C)cc2O)sc2c1CCC2	none
CCC(=O)OCCNc1cc(Sc2nc3ccccc3s2)c2nonc2c1[N+](=O)[O-]	none
CCCN1CCc2c(sc(NC(=O)c3ccc(S(=O)(=O)N(C)c4ccccc4)cc3)c2C(=O)NC)C1	RGS4 pot -9.5 | RGS4 activ val 84 | M3R Ca counter 52
COC(=O)c1sc(-c2ccc(Cl)cc2)cc1N	RGS4 pot -7.74 | RGS4 activ val inactive | M3R Ca counter inactive
O=c1c2ccccc2nc2n1C(CBr)CN2 (stereo unspecified)	none
CC(=O)Nc1ccc(S(=O)(=O)Nc2nc3ccccc3nc2Nc2cccc(O)c2)cc1	none
CN1C2CCC1CC(OC(c1ccccc1)c1ccccc1)C2 (stereo unspecified)	RGS4 pot -8.84 | RGS4 activ val 92.0 | M3R Ca counter 91.3
Cc1cc(N2CCOCC2)nc2ccc(Cl)cc12	none
CCn1c(C)nc2cc(C(=O)NNC(=O)Nc3ccc(Cl)cc3)ccc21	none
S=c1[nH]nc(-c2n[nH]c3c2CCC3)n1/N=C/C=C/c1ccco1	RGS4 pot -9.08 | RGS4 activ val 89.0 | M3R Ca counter 57.8
CCN1CCCC1CNCc1ccccc1OCc1ccc(F)cc1 (stereo unspecified)	RGS4 pot -7.6 | RGS4 activ val 46 | M3R Ca counter inactive
CC(C)CC1CCCCC1OC(=O)CN1CCCCC1 (stereo unspecified)	RGS4 pot -8.48 | RGS4 activ val 85.5 | M3R Ca counter 37.3
Cc1ccc(S(=O)(=O)N2CCN(C(=O)c3cc4c(C)nn(-c5ccccc5C)c4s3)CC2)cc1	RGS4 pot -8.5 | RGS4 activ val 83 | M3R Ca counter 34
COCCN(C(=O)COC(=O)c1sccc1C)c1c(N)n(Cc2ccccc2)c(=O)[nH]c1=O	none
c1ccc(Cn2c(CN3CCCC3)nc3ccccc32)cc1	RGS4 pot -8.53 | RGS4 activ val inactive | M3R Ca counter 83.8
S=C1Cc2ccccc2C(c2ccc(Cl)cc2)N1 (stereo unspecified)	none
O=C1CCc2ccc(OCCCCN3CCN(c4cccc(Cl)c4Cl)CC3)cc2N1	RGS4 pot -9.2 | RGS4 activ val 79 | M3R Ca counter 65
COc1ccc(CCNc2nc(N3CCCCC3)nc(N3CCCCC3)n2)cc1OC	RGS4 pot -8.4 | RGS4 activ val 76 | M3R Ca counter 46
